Reference: ChEMBL document CHEMBL4325842, “Design, synthesis, and biological evaluation of novel aminopyrimidinylisoindolines as AXL kinase inhibitors” (Bioorg Med Chem Lett, 2018)

Tests used:
[1] = tested on: HCT-116; experiment: Antiproliferative activity against human HCT116 cells after 2 days by spectrophotometric analysis; assay type: functional; details: HCT-116, 48 h
[2] = target: Activated CDC42 kinase 1 (Homo sapiens) (UniProt Q07912); experiment: Inhibition of human ACK1 at 10 uM using EAIYAAPFAKKK as substrate by [gamma-33P]-ATP assay relative to control
Activated CDC42 kinase 1 (Homo sapiens), sequence (Q07912 whole entry, looked up): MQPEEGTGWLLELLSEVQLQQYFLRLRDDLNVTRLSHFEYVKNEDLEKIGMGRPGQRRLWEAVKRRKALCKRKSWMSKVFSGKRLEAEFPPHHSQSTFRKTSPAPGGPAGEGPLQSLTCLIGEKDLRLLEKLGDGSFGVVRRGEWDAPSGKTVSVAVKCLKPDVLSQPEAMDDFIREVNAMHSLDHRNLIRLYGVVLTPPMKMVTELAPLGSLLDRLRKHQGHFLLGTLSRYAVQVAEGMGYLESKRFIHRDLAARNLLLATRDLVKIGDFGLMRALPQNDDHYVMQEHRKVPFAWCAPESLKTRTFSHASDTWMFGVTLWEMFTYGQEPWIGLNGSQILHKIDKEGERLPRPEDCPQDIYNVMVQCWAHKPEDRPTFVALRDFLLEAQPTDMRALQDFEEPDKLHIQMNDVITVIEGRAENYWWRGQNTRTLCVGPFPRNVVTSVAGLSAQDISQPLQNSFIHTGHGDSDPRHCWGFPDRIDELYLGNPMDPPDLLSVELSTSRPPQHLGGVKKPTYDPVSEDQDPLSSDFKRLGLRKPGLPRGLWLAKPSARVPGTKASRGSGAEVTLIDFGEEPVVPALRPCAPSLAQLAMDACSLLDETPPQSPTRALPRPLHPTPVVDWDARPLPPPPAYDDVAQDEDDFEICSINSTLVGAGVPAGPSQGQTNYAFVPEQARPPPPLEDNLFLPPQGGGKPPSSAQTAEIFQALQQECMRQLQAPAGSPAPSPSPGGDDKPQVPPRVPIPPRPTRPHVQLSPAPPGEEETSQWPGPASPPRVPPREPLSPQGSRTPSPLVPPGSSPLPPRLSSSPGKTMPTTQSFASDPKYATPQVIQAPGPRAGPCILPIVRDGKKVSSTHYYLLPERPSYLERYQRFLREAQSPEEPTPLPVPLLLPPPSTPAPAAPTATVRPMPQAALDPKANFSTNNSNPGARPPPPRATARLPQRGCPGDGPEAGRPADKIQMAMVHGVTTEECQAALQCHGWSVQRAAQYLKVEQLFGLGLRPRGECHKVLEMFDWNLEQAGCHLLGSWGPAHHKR
In short: (§1)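 Commercial kinase panel screen at a single concentration of 10 μM. % inhibition was calculated as 100 minus % activity.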

[3] = target: Macrophage-stimulating protein receptor (Homo sapiens) (UniProt Q04912); experiment: Inhibition of human RON at 10 uM using KKSRGDYMTMQIG as substrate by [gamma-33P]-ATP assay relative to control
In short: (§2)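 Kinase-panel profiling (50 oncogenic kinases) run by an outside contract service. The test compound was tested at a single concentration of 10 μM. Percent inhibition was calculated as 100 minus % remaining activity.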

[4] = tested on: U-87 MG; experiment: Antiproliferative activity against human U87MG cells after 2 days by spectrophotometric analysis; assay type: functional, U-87MG ATCC; details: 48 h
[5] = target: T1, Tyrosine-protein kinase receptor UFO (Homo sapiens, UniProt P30530); experiment: Inhibition of human AXL using EAIYAAPFAKKK as substrate by [gamma-33P]-ATP assay
T1 sequence (P30530 whole entry): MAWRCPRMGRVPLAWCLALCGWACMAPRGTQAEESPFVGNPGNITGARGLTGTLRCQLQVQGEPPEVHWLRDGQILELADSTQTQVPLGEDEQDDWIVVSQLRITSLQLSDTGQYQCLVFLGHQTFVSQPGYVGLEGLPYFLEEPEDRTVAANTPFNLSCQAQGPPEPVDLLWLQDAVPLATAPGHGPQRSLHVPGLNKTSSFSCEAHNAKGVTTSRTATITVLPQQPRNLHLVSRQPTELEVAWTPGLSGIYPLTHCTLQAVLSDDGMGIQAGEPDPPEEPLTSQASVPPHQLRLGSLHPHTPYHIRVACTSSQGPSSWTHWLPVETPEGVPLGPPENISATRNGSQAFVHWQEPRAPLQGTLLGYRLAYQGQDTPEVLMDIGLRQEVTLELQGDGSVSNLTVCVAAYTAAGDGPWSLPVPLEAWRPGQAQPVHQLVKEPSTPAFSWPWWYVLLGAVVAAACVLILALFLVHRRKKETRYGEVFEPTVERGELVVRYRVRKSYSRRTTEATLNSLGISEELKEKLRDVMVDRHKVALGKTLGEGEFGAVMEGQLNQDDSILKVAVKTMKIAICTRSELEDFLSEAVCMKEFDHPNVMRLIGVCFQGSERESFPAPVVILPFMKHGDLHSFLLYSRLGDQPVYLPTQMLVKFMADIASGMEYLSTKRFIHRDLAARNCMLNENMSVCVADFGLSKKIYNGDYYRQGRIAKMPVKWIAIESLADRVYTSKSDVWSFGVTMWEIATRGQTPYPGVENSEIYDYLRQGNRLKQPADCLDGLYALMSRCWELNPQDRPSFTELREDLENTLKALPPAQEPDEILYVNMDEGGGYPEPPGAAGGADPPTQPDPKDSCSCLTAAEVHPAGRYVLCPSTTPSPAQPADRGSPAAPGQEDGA

[6] = target: Proto-oncogene tyrosine-protein kinase receptor Ret (Homo sapiens) (UniProt P07949); experiment: Inhibition of human RET at 10 uM using MEK1 (K97R) as substrate by [gamma-33P]-ATP assay relative to control; in short: as §2
[7] = target: Aurora kinase A (Homo sapiens) (UniProt O14965); experiment: Inhibition of human AuroraA at 10 uM using [H-LRRASLG] as substrate by [gamma-33P]-ATP assay relative to control; in short: as §1
[8] = target: Mast/stem cell growth factor receptor Kit (Homo sapiens) (UniProt P10721); experiment: Inhibition of human c-KIT at 10 uM using poly[Glu:Tyr] (4:1) as substrate by [gamma-33P]-ATP assay relative to control; in short: as §2
[9] = tested on: A-375; experiment: Antiproliferative activity against human A375 cells after 2 days by spectrophotometric analysis; assay type: functional; details: A-375, 48 h
[10] = target: RAC-alpha serine/threonine-protein kinase (Homo sapiens) (UniProt P31749); experiment: Inhibition of human AKT1 at 10 uM using KGSGSGRPRTSSFAEG as substrate by [gamma-33P]-ATP assay relative to control; in short: as §1
RAC-alpha serine/threonine-protein kinase (Homo sapiens), sequence (P31749 whole entry): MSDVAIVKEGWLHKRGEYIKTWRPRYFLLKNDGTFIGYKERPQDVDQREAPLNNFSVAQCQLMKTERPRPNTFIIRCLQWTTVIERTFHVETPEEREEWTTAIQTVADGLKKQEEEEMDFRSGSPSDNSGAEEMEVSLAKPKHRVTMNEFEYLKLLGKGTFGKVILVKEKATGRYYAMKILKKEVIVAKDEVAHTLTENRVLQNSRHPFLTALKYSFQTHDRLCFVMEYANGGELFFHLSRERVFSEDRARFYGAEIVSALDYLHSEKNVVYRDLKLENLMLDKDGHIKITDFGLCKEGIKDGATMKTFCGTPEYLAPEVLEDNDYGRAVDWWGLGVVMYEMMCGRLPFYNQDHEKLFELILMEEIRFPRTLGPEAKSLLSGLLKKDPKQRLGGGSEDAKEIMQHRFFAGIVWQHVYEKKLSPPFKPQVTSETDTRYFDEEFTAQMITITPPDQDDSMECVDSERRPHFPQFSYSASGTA

[11] = target: Proto-oncogene tyrosine-protein kinase Src (Homo sapiens) (UniProt P12931); experiment: Inhibition of human c-SRC at 10 uM using poly[Glu:Tyr] (4:1) as substrate by [gamma-33P]-ATP assay relative to control; in short: as §2
Proto-oncogene tyrosine-protein kinase Src (Homo sapiens), sequence (P12931 2-536 limits assumed): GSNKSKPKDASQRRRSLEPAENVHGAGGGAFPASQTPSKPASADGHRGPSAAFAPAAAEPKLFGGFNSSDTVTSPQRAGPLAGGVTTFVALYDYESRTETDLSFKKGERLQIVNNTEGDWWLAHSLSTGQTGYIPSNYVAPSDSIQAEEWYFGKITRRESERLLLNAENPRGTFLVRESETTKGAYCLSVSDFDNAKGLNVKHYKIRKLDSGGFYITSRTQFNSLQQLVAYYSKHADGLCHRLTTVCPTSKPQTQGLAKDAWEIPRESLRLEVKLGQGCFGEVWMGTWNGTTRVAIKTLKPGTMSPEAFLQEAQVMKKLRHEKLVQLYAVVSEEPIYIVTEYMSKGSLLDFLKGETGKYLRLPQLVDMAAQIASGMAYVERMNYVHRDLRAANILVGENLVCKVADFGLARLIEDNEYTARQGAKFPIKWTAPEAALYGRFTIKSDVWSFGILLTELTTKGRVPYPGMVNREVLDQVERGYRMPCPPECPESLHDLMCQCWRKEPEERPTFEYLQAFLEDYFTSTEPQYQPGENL

[12] = target: Serine/threonine-protein kinase PLK1 (Homo sapiens, UniProt P53350); experiment: Inhibition of human PLK1 at 10 uM using casein as substrate by [gamma-33P]-ATP assay relative to control; in short: as §2
[13] = target: Tyrosine-protein kinase Lck (Homo sapiens) (UniProt P06239); experiment: Inhibition of human LCK at 10 uM using poly[Glu:Tyr] (4:1) as substrate by [gamma-33P]-ATP assay relative to control; in short: as §1
[14] = target: Insulin receptor (Homo sapiens) (UniProt P06213); experiment: Inhibition of human IR at 10 uM using poly[Glu:Tyr] (4:1) as substrate by [gamma-33P]-ATP assay relative to control; in short: as §1
Insulin receptor (Homo sapiens), sequence (P06213 28-758 limits assumed): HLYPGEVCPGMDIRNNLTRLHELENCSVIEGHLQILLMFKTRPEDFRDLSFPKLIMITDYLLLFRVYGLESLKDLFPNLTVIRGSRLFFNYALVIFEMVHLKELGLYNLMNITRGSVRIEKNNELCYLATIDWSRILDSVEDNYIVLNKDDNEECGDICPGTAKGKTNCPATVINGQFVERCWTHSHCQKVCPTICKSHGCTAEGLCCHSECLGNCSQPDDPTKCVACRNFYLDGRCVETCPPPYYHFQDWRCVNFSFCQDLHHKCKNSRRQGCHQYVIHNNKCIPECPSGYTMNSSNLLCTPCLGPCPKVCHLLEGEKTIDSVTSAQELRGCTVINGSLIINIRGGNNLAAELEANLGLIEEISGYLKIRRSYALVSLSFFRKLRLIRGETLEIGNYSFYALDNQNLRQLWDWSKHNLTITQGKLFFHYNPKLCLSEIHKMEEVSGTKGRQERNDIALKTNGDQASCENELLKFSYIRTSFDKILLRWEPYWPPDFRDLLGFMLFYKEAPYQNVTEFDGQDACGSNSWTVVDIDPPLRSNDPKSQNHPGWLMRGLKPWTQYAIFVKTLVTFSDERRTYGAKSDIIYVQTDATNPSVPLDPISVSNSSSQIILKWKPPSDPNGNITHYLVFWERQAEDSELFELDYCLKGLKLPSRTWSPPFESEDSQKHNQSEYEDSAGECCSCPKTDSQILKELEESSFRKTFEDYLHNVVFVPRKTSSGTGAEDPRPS
Insulin receptor (Homo sapiens), sequence (P06213 763-1382 limits assumed): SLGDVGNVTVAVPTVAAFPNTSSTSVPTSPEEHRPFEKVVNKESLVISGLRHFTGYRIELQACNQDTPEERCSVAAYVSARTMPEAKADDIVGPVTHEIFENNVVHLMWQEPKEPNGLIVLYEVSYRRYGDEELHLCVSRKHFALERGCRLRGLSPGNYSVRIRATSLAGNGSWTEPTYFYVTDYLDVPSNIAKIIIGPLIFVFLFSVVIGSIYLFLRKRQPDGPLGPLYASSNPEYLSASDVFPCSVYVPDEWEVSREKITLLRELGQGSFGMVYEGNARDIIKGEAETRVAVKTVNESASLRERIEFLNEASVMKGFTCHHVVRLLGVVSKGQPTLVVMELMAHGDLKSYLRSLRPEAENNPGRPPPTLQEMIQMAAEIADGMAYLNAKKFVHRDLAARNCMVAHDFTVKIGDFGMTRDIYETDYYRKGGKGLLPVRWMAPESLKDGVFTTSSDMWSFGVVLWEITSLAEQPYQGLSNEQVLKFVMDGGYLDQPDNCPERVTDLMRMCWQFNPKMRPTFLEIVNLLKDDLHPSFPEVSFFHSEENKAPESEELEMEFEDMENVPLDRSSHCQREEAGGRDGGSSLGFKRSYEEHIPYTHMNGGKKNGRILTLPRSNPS

[15] = target: Homeodomain-interacting protein kinase 1 (Homo sapiens) (UniProt Q86Z02); experiment: Inhibition of human HIPK1 at 10 uM using MBP as substrate by [gamma-33P]-ATP assay relative to control; in short: as §1
[16] = target: Dual specificity mitogen-activated protein kinase kinase 1 (Homo sapiens) (UniProt Q02750); experiment: Inhibition of human MEK1 at 10 uM using ERK2 (K52R) as substrate by [gamma-33P]-ATP assay relative to control; in short: as §1
[17] = target: Serine/threonine-protein kinase pim-1 (Homo sapiens) (UniProt P11309); experiment: Inhibition of human PIM1 at 10 uM using KKRNRTLTK as substrate by [gamma-33P]-ATP assay relative to control; in short: as §2
Serine/threonine-protein kinase pim-1 (Homo sapiens), sequence (P11309 whole entry, looked up): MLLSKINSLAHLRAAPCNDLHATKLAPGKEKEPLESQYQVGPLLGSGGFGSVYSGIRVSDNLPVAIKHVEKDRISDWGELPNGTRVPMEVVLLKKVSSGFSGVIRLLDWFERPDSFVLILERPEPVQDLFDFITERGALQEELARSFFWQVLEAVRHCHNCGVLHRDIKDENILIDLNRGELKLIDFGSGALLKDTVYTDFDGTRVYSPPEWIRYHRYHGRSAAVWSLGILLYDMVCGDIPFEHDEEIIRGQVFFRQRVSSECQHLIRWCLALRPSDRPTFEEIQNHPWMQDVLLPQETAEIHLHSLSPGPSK

[18] = target: Mitogen-activated protein kinase 8 (Homo sapiens) (UniProt P45983); experiment: Inhibition of human JNK1 at 10 uM using ATF2 as substrate by [gamma-33P]-ATP assay relative to control; in short: as §1
Mitogen-activated protein kinase 8 (Homo sapiens), sequence (P45983 whole entry): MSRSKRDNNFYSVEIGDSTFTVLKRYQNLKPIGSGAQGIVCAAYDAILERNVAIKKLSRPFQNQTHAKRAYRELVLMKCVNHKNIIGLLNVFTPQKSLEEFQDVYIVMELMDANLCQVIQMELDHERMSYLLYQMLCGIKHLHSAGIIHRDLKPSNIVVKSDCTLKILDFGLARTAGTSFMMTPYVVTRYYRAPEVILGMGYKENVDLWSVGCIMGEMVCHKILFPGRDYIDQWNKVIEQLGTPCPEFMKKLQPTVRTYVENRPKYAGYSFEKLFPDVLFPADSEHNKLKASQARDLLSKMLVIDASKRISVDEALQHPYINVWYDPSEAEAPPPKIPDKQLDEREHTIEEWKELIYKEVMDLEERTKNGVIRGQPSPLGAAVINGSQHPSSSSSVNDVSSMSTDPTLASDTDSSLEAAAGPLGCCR

[19] = target: Vascular endothelial growth factor receptor 2 (Homo sapiens) (UniProt P35968); experiment: Inhibition of human KDR at 10 uM using poly[Glu:Tyr] (4:1) as substrate by [gamma-33P]-ATP assay relative to control; in short: as §1
[20] = target: High affinity nerve growth factor receptor (Homo sapiens) (UniProt P04629); experiment: Inhibition of human TRKA at 10 uM using poly[Glu:Tyr] (4:1) as substrate by [gamma-33P]-ATP assay relative to control; in short: as §2
High affinity nerve growth factor receptor (Homo sapiens), sequence (P04629 33-796 limits assumed): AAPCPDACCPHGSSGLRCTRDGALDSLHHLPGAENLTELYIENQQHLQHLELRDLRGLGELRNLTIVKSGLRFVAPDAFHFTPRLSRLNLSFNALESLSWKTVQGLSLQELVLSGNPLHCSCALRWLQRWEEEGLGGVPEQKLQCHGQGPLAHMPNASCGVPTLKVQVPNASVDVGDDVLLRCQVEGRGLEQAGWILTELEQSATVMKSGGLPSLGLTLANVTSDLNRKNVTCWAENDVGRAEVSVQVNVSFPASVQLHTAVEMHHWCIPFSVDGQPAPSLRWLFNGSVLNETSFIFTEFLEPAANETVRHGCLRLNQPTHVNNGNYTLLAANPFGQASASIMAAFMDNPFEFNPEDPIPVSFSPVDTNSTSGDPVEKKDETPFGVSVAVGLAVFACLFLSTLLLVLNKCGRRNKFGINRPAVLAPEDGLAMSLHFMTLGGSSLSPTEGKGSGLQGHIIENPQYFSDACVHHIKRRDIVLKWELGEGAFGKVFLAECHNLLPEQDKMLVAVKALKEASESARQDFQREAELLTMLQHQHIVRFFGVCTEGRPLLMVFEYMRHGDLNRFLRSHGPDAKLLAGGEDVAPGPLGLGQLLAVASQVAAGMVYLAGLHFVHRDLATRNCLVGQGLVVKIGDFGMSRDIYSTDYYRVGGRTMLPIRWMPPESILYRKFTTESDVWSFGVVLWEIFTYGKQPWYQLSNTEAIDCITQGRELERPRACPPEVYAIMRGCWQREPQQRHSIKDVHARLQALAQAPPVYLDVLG

[21] = tested on: HeLa; experiment: Antiproliferative activity against human HeLa cells after 2 days by spectrophotometric analysis; assay type: functional; details: 48 h
In short: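 Cells from ATCC were kept in RPMI 1640 with 5% FBS. They were exposed to graded concentrations in DMSO/RPMI for 48 h at 37 C under 5% CO2, then fixed with 50% trichloroacetic acid. Cellular protein was read at 540 nm at time zero and at 48 h, with and without compound. TGI (100% growth inhibition) was taken from the concentration-response curve.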

`CC(=O)N1CCN(c2ccc(Nc3ncc(C(F)(F)F)c(N4Cc5cccc(N(C)S(C)(=O)=O)c5C4)n3)cc2)CC1` gave a GI50 [1] of 420 nM, an inhibition [2] of 91.1% and an inhibition [3] of 40.1%. For the same compound, the GI50 [4] was 22100 nM, the IC50 [5] was under 0.5 nM and the inhibition [6] was 85.2%. It also gave an inhibition [7] of 95.3%, an inhibition [8] of 17.8% and a GI50 [9] of 1000 nM. It also gave an inhibition [10] of -3.6%, an inhibition [11] of 88.2% and an inhibition [12] of 95.2%. For the same compound, the inhibition [13] was 84.1%, the inhibition [14] was 89.8% and the inhibition [15] was 83.8%. It also gave an inhibition [16] of 3.6%, an inhibition [17] of 9.8% and an inhibition [18] of 45.1%. For the same compound, the inhibition [19] was 55.8%, the inhibition [20] was 92.2% and the GI50 [21] was 730 nM.
